# In PubChem BioAssay AID623987 (Broad Institute, 2012):
# The source made the active and inactive calls.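 Rule for the calls: active = compounds lowering cell ATP light, with fitted IC50 at most twice the top tested dose; inconclusive = flat curve losing 30 to 70% signal, or poor fit; inactive = the rest.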
# Test system: HeLa viability, CellTiter-Glo ATP luminescence
# Assay: HeLa cell cytotoxicity, dose response, cytotoxicity control for pyoverdine/PvdQ inhibitor project, CellTiter-Glo luminescence, dry powder, set 3 (AID 623987)
# Details: not given
# Outline: (§1)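 Doses: 3-fold compound dilution series from 10 mM stock top. Material: HeLa cells. Technique: CellTiter-Glo luminescence measuring cellular ATP. Times: cells grown 24 h at 37 °C before dosing, 48 h compound exposure.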
row,Structure (SMILES),IC50
1,COCCC(C#N)c1ccc(Cl)cc1 (stereo not given),94.2 µM
2,N#CC(c1cccc(C(F)(F)F)n1)c1ccc(Cl)cc1F (stereo not given),> 240 µM (inactive)
3,N#CC(c1ccc(C(F)(F)F)c(Cl)n1)c1ccccc1OC(F)(F)F (stereo not given),> 240 µM (inactive)
4,COCCOCCC(C#N)c1ccc(Cl)cc1 (stereo not given),> 240 µM (inactive)
5,CN(C)CCCC(C#N)c1ccc(F)cc1 (stereo not given),> 240 µM (inactive)
6,N#CC1c2ccc(Cl)cc2CCc2cccnc21 (stereo not given),> 240 µM (inactive)
7,N#CC(c1ccc(Cl)cc1)c1ncccc1Cl (stereo not given),> 240 µM (inactive)
8,CCCCC(C#N)c1ccccn1 (stereo not given),> 240 µM (inactive)
9,N#CC(c1ccc(F)cc1)c1cccc(Cl)n1 (stereo not given),> 240 µM (inactive)

# Test system: not listed separately
# Assay: as above
# Details: HeLa viability, CellTiter-Glo ATP luminescence; at 120 µM (top of the series)
# Outline: as §1
row,Structure (SMILES),"activity change, negative = toxicity"
1,Clc1ccc(C(c2cccc(Cl)n2)c2nn[nH]n2)cc1 (stereo not given),1.4% (inactive)
2,N#Cc1cccc(C(C#N)c2ccc(F)cc2)n1 (stereo not given),-2.4% (inactive)
3,CCCCC(c1ccc(Cl)cc1)c1nn[nH]n1 (stereo not given),9.15% (inactive)
4,N#CC(c1ccc(Cl)cc1)c1ccccn1 (stereo not given),0.002% (inactive)
5,CCCCC(C#N)c1ccc(Cl)cn1 (stereo not given),13.2% (inactive)
6,CCCCC(C#N)c1ccc(F)cn1 (stereo not given),1.98% (inactive)
7,N#CC(c1ccc(F)cc1)c1cccc(C(F)(F)F)n1 (stereo not given),5.55% (inactive)
8,CCCCC(C#N)c1ccc(Cl)cc1 (stereo not given),7.6% (inactive)
9,N#CC(c1ccc(Cl)cc1)c1cccc(C(F)(F)F)n1 (stereo not given),4.48% (inactive)
10,N#CC(c1ccc(Cl)cc1)c1cccc(Cl)n1 (stereo not given),3.78% (inactive)
11,CN(C)CCCC(C#N)c1ccc(Cl)cc1 (stereo not given),6.74% (inactive)
12,COCCNC(C#N)c1ccc(Cl)cc1 (stereo not given),-1.45% (inactive)
13,COCCOCCC(C#N)c1ccc(F)cc1 (stereo not given),5.01% (inactive)
14,COCCC(C#N)c1ccc(F)cc1 (stereo not given),4.64% (inactive)
15,N#CC(c1ccc(Cl)cc1)N1CCCC1 (stereo not given),24% (inactive)
16,CCCCC(C#N)c1ccc(F)cc1 (stereo not given),-1.79% (inactive)
